PAFAH2 FP inh – PAFAH2 enzyme inhibitors, primary screen, biochemical, fluorescence polarization, human; Platelet-activating factor acetylhydrolase 2, cytoplasmic (Homo sapiens), Q99487; recombinant PAFAH2, FP-rhodamine activity probe; inhibition, % at 3.39 µM; actives 0.99% (n = 340,000); AID 492956, 2010;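 active = inhibition above the mean over all tested compounds plus 3 SD, cut at about 30% in these data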;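 also: inhibitors block probe labeling of enzyme so polarization drops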
VIM-2 inhibitor – VIM-2 metallo-beta-lactamase inhibitors, primary screen, biochemical, epi-absorbance readout, Pseudomonas aeruginosa enzyme. purified VIM-2, nitrocefin hydrolysis, epi-absorbance fluorescence. inhibition, % at 5.6 µM. actives 0.89% (n = 290,000);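 active = inhibition above the mean of all tested compounds plus 3 SD, cutoff set per screening run, cut at about 7.5% in these data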;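 also: red hydrolysis product quenches plate fluorescence so inhibitors raise well fluorescence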
IMP-1 inh – IMP-1 metallo-beta-lactamase inhibitors, primary screen, biochemical, epi-absorbance readout, Pseudomonas aeruginosa enzyme | metallo-beta-lactamase IMP-1 (Pseudomonas aeruginosa) | inhibition, % at 5.6 µM | actives 0.45% (n = 290,000) | purified IMP-1, nitrocefin hydrolysis, epi-absorbance fluorescence;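 active = inhibition above the mean plus 3 SD of all compounds in the same screening run, cut at about 4.5% in these data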
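System: purified recombinant IMP-1 beta-lactamase. Medium: Zinc- and detergent-supplemented HEPES buffer, pH 7.1. Compound: one 5.6 µM dose […]. Schedule: 15 min preincubation plus 25 min reaction at 25 °C. Technique: Epi-absorbance fluorescence, 480 nm excitation, 530 nm emission.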
PAFAH1B2 FP inh – PAFAH1B2 enzyme inhibitors, primary screen, biochemical, fluorescence polarization, human; Platelet-activating factor acetylhydrolase IB subunit alpha2 (Homo sapiens), P68402; recombinant PAFAH1B2, FP-rhodamine activity probe; inhibition, % at 3.39 µM; actives 1.2% (n = 340,000); AID 492953, 2010;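 active = inhibition above the mean of all tested compounds plus 3 SD, cut at about 24% in these data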
PAFAH1B3 FP inh – PAFAH1B3 enzyme inhibitors, primary screen, biochemical, fluorescence polarization, human | Platelet-activating factor acetylhydrolase IB subunit alpha1 (Homo sapiens), Q15102 | inhibition, % at 3.39 µM | recombinant PAFAH1B3, FP-rhodamine probe | AID 492972, 2010 | actives 0.28% (n = 340,000);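 active = inhibition above the screen-wide average of all tested compounds plus 3 SD, cut at about 25% in these data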
Target sequence (Q15102 whole entry, looked up): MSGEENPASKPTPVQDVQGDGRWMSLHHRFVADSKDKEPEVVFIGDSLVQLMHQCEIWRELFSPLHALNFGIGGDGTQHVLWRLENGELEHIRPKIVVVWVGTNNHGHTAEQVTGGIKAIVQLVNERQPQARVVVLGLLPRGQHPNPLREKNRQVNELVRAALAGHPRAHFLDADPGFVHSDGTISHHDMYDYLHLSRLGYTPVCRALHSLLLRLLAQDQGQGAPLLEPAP
pPAFAH inh – pPAFAH enzyme inhibitors, primary screen, biochemical, fluorescence polarization, human | Platelet-activating factor acetylhydrolase (Homo sapiens), Q13093 | recombinant pPAFAH, FP-rhodamine probe fluorescence polarization | inhibition, % at 3.39 µM | actives 1.5% (n = 330,000) | AID 463082, 2010;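 active = inhibition above the mean inhibition across the screen plus 3 SD, cut at about 25% in these data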;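 also: inhibitors block binding of the rhodamine activity-based probe so polarization drops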
Target sequence (Q13093 whole entry, looked up): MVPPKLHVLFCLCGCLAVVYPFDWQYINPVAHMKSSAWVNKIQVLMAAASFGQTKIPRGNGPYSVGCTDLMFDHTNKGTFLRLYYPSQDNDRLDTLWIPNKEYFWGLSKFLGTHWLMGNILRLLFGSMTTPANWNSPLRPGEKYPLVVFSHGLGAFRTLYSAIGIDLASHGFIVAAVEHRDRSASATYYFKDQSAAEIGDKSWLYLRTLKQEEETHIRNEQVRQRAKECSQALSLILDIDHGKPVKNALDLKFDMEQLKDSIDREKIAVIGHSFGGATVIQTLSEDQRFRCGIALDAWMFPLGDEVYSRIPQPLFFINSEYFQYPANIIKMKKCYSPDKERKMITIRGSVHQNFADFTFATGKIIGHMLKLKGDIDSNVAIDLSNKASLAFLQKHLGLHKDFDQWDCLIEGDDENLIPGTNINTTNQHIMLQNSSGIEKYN
PAFAH2 confirm – PAFAH2 enzyme inhibitors, confirmation, biochemical, fluorescence polarization, human; shares compounds with PAFAH2 FP inh; recombinant PAFAH2, FP-rhodamine activity probe; inhibition, % at 3.39 µM; actives 65% (n = 2,300); AID 493030, 2011;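 active = mean inhibition over three repeats above a set limit taken from the earlier primary screen, cut at about 30% in these data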;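 also: inhibitor blocks binding of rhodamine activity probe so polarization falls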
Hits are given with their value; i = inactive; nt = not tested or not shown. Compounds with a hit are over-represented: about 3.6% of the library has one in this group of screens.

SMILES	PAFAH2 FP inh	VIM-2 inhibitor	IMP-1 inh	PAFAH1B2 FP inh	PAFAH1B3 FP inh	pPAFAH inh	PAFAH2 confirm
COc1ccc(CCC(=O)Nc2ccc(C)c(S(=O)(=O)N(C)C)c2)cc1OC	i	i	i	i	i	i	nt
CCOC(=O)c1c(NC(=O)C2CC(Cl)=CCC2C(=O)O)sc2c1CCCCC2 (configuration not stated)	38	i	i	i	i	i	i
CCC(=O)Nc1cc(C(=O)OCC(=O)c2ccccc2Cl)ccc1C	42	i	i	i	i	i	32
CCc1ccccc1SCc1noc(C(=O)NCC2CCCO2)c1C(=O)O (configuration not stated)	40.4	i	i	i	i	i	i
CCN(CC(=O)Nc1c(F)cccc1F)C(=O)C1CCCN(C(=O)c2ccc(Cl)cc2)C1 (configuration not stated)	i	i	i	i	i	i	nt
CCOc1ncccc1C(=O)OCC(=O)Nc1cc(S(=O)(=O)N2CCOCC2)ccc1C	42	i	i	i	i	i	39
CC(=NNC(=O)c1ccncc1)c1ccc2ccccc2c1O	i	nt	nt	i	i	nt	nt
CCOC(=O)CSc1nnc2c3ccccc3n(C)c2n1	i	i	i	i	i	i	nt
CCc1cc(C(=O)Cc2cnn(-c3ccccc3)c2)c(O)cc1O	i	i	i	i	i	i	nt
Cc1cc(=O)[nH]c(N2CCCCC2)n1	i	nt	nt	i	i	nt	nt
O=C(Nc1nnc(-c2ccco2)s1)C1CCCCC1	i	i	i	i	i	i	nt
O=C(COC(=O)c1cc2c(s1)CCCC2)Nc1ccc(Cl)cn1	30	i	i	i	i	i	33
C/C(=N\NC(=S)NCC(C)(C)C)c1cc(F)cc(F)c1O	33.0	i	i	i	i	i	i
COc1ccc(S(=O)(=O)Nc2c(C(=O)O)[nH]c3ccccc23)cc1	i	i	i	i	i	i	nt
COc1ccc(-n2nnnc2SCC(=O)N2CCCc3ccccc32)cc1OC	i	i	i	i	i	i	nt
COc1ccc2oc(C(=O)OCC(=O)NC3CCCCC3)c(C)c2c1	64	nt	nt	i	i	i	57
O=C(COC(=O)c1ccco1)Nc1cc(S(=O)(=O)N2CCOCC2)ccc1Cl	58	nt	nt	i	i	i	35
CC1(C)CC(=O)C/C(=N/NC(=O)COc2ccc(Cl)cc2Cl)C1	40	i	i	i	i	i	i
CC(=O)c1ccc(OCCCC(=O)Nc2cc(S(=O)(=O)N3CCCCC3)ccc2C)cc1	i	nt	nt	i	i	nt	nt
Cc1cccc(C(=O)OCC(=O)N2CCCC2=O)c1O	38	nt	nt	i	i	i	i
CCC1CCCCN1CCCNC(=O)COc1cc(=O)n(C)c2ccccc12 (configuration not stated)	i	i	i	i	i	i	nt
N#CC1(NC(=O)COC(=O)c2cccc(-n3cnnn3)c2)CCCCC1	73	nt	nt	i	i	i	72
COc1cccc(C(=O)O/N=C(\N)Cc2ccc(Cl)cc2)c1	69.2	i	i	i	i	i	55.9
CC(NC(=O)COC(=O)c1ccc2c(c1)OCCO2)c1ccccc1 (configuration not stated)	63	nt	nt	i	i	i	61
Cc1cc(C(=O)OCC(=O)NC2CCCC(C)C2C)c(C)o1 (configuration not stated)	82	nt	nt	i	i	i	67
SMILES	PAFAH2 FP inh	VIM-2 inhibitor	IMP-1 inh	PAFAH1B2 FP inh	PAFAH1B3 FP inh	pPAFAH inh	PAFAH2 confirm
CCOC(=O)c1ccccc1NC(=O)COC(=O)c1ccc(OCC(=O)N2CCOCC2)c(OCC)c1	35	nt	nt	i	i	nt	i
COc1ccccc1-n1nnnc1SCC(=O)N1CCCC1=O	51	i	i	i	i	i	42
COc1ccc(C(=O)CSc2nc(C)cc(C)n2)cc1C	42	i	i	i	i	i	i
COc1cccc(/C=C/C(=O)OCC(=O)Nc2cccc(S(=O)(=O)N3CCCCC3)c2)c1OC	39	i	i	i	i	i	55
CCc1ccccc1OCC(=O)Nc1cccc(S(=O)(=O)N2CCCC2)c1	i	nt	nt	i	i	nt	nt
Cc1nn(CC(=O)NCCCN2CCN(C)CC2)c(=O)c2cc(-c3ccccc3)nn12	i	i	i	i	i	i	nt
CC(C)=CC(=O)OCC(=O)Nc1ccc(Cl)cc1	80	i	i	i	i	i	78
O=C(COC(=O)c1ccc(F)cc1F)Nc1cccc(S(=O)(=O)N2CCOCC2)c1	34	nt	nt	i	i	nt	35
Cc1ccc(C(=O)OCC(=O)Nc2cc(S(C)(=O)=O)ccc2Cl)cc1S(=O)(=O)N1CCCCC1	64	i	i	i	i	i	54
O=c1oc2ccccc2c2c1ncn2CCN1CCOCC1	i	i	i	i	i	i	nt
O=C(NCc1ccccn1)C(=O)Nc1cc2c3c(c1)CC(=O)N3CCC2	i	nt	nt	i	i	i	nt
Cc1cc(=O)oc2cc(OCC(=O)NC3CC(C)(C)NC(C)(C)C3)c(Cl)cc12	i	i	i	i	i	i	nt
CC(C)COc1cccc(-c2cc(C(=O)N/N=C/c3ccncc3)c3ccccc3n2)c1	i	i	i	i	i	nt	nt
CCc1ccccc1NC(=O)N1CCCc2ccccc21	i	i	i	i	i	nt	nt
O=C(COC(=O)/C=C/c1ccc(OC(F)F)cc1)NC1CCCC1	70	nt	nt	i	i	i	74
O=C(CSc1nc(C(F)(F)F)cc(=O)[nH]1)N1CCC(Cc2ccccc2)CC1	i	nt	nt	i	i	i	nt
O=C(CCS(=O)(=O)c1ccc(Br)cc1)N1CCN(c2ccc(F)cc2)CC1	39	i	i	i	i	i	i
Cc1occc1C(=O)NNS(=O)(=O)c1ccc(Cl)cc1	i	i	i	i	i	i	nt
CCN1CCN(Cc2c(O)ccc3c(=O)c(-c4ccccc4OC)coc23)CC1	i	i	i	i	i	i	nt
Cc1cc(C(=O)OCC(=O)Nc2cccc(S(N)(=O)=O)c2)c(C)o1	i	nt	nt	i	i	i	nt
CCOC(=O)c1c(C)[nH]c(C(=O)OCC(=O)NC2(C#N)CCCCC2)c1C	57	nt	nt	i	i	i	52

Compound activity (PubChem)
